Test results reported in ChEMBL document CHEMBL1133728, “Synthesis, structure, and neuroprotective properties of novel imidazolyl nitrones” (J Med Chem, 2000).

How the values were obtained:
Mus musculus [1] = test: Inhibition of t-BHP (tert-butyl-hydro-peroxide) induced toxicity in mice following 150 mg/Kg i.p.; type: functional
In short: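 Male NMRI mice (30–35 g) pretreated ip with 150 mg/kg in 0.2 mL saline/Tween, 30 min before icv injection of 70% t-BHP (22 mg/kg/μl). Lethality checked at 1, 2, 5, 24 h; value is percentage survival at 2 h versus t-BHP-only group; n = 10 per group.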

Mus musculus [2] = test: In vivo induction of hypothermia in mice following 150 mg/Kg i.p.; type: functional

Row | SMILES | Neuroprotection (Mus musculus [1]) [%] | Hypothermic effect (Mus musculus [2])
1 | CC(C)(C)/[N+]([O-])=C/c1c[nH]c(-c2ccc(C(F)(F)F)cc2)n1 | 80 | 2.16 °C
2 | COc1ccc(-c2nc(/C=[N+](\[O-])C(C)(C)C)c[nH]2)cc1 | 53 | 0.53 degrees C
3 | CC(C)(C)/[N+]([O-])=C/c1c[nH]c(-c2ccccn2)n1 | 0 | 0.36 °C
4 | CC(C)(C)/[N+]([O-])=C/c1c[nH]c(-c2cccnc2)n1 | 0 | 0.75 °C
5 | Cn1cc(/C=[N+](\[O-])C(C)(C)C)nc1-c1ccccc1 | 50 | 0.3 °C
6 | CC(C)(C)/[N+]([O-])=C/c1ccccc1 | 57 | 0.9 °C
7 | Cc1ccc(-c2nc(/C=[N+](\[O-])C(C)(C)C)c[nH]2)cc1 | 66 | 1.24 °C
8 | CC(C)(C)/[N+]([O-])=C/c1nc(-c2ccccc2)c[nH]1 | 0 | 1.42 degrees C
9 | CC(C)(C)/[N+]([O-])=C/c1c[nH]c(-c2ccc(F)cc2)n1 | 67 | 2.01 °C
10 | CC(C)(C)/[N+]([O-])=C/c1c[nH]c(-c2c[nH]cn2)n1 | 0 | 0.13 °C
11 | CC(C)(C)/[N+]([O-])=C/c1c[nH]c(-c2cccc(Cl)c2)n1 | 89 | 1.66 °C
12 | Cn1c(/C=[N+](\[O-])C(C)(C)C)cnc1-c1ccccc1 | 0 | 0.69 °C
13 | CC(C)(C)/[N+]([O-])=C/c1c[nH]c(-c2ccc3ccccc3c2)n1 | 94 | 1.62 °C
14 | CC(C)(C)/[N+]([O-])=C/c1c[nH]c(-c2ccsc2)n1 | 40 | 0.48 °C
15 | CC(C)(C)/[N+]([O-])=C/c1c[nH]c(-c2ccncc2)n1 | 24 | 0.49 °C
16 | CC(C)(C)/[N+]([O-])=C/c1c[nH]c(-c2ccc([N+](=O)[O-])cc2)n1 | 93 | 1.89 °C
17 | CC(C)(C)/[N+]([O-])=C/c1c[nH]c(-c2ccc(Cl)cc2)n1 | 89 | 1.32 °C
18 | CC(C)(C)/[N+]([O-])=C/c1c[nH]c(-c2ccoc2)n1 | 30 | 0.78 °C
19 | CC(C)(C)/[N+]([O-])=C/c1c[nH]c(-c2ccccc2Cl)n1 | 71 | 1.91 °C
20 | CC(C)(C)/[N+]([O-])=C/c1c[nH]c(-c2ccccc2)n1 | 78 | 0.33 °C
21 | CC(C)(C)/[N+]([O-])=C/c1c[nH]c(-c2cccc3ccccc23)n1 | 75 | 0.52 °C
22 | CC(C)(C)/[N+]([O-])=C/c1c[nH]c(-c2ccco2)n1 | 15 | 0.72 °C
23 | CC(C)(C)/[N+]([O-])=C/c1c[nH]c(-c2nccs2)n1 | 0 | 0.38 °C
